GRK2 inh = human GRK2 inhibition via aptamer displacement; bead flow cytometry, FAM-aptamer displacement from GRK2; P25098; hit rate 0.59% among 330,000; inhibition of aptamer binding, % at 10 µM;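 active = inhibition of aptamer binding above 40%, roughly 3 SD of noise, on plates passing a quality check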;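 note: median bead fluorescence of bound FAM aptamer so fluorescent compounds give negative values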
Target sequence (P25098 whole entry, looked up): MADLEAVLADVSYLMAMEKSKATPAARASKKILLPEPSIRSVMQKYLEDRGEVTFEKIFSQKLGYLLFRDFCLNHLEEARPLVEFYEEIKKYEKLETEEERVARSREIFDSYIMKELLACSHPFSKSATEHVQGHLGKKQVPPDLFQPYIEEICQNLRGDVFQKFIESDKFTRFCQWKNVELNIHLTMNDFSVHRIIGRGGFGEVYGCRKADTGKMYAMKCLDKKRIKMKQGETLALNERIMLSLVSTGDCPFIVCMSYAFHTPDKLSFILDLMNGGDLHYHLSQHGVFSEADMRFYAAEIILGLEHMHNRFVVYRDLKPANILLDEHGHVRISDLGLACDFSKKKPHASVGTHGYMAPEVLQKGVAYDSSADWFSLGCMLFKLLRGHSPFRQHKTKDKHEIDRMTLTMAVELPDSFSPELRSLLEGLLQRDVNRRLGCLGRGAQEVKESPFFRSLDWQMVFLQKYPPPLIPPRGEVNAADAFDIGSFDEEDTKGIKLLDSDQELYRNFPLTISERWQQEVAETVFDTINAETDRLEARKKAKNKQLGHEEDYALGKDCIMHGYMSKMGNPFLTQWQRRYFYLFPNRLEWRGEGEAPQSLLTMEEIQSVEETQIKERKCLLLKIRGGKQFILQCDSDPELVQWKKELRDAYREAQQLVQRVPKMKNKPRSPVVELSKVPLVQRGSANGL
Rin1-Abl PPI inh = inhibitors of human Rin1-Abl protein interaction; hit rate 0.4% among 360,000; P00519+Q13671; AID 588664; inhibition, % at 7.35 µM; TR-FRET Rin1/Abl binding, biochemical; in the data active = inhibition above about 5%, passing the limit was not always enough
SR-BI HDL uptake = blocks mouse SR-BI lipid uptake from DiI-HDL; Q61009; ldlA[mSR-BI] CHO cells, DiI-HDL uptake fluorescence, 3 h; inhibition, % at 12.5 µM; hit rate 0.96% among 320,000; AID 488896;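 active = mean replicate inhibition of at least 70% and a set share of replicates each scoring 70 or more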
SR-BI uptake up = activators of SR-BI mediated HDL lipid uptake | activation, % at 12.5 µM | CHO ldlA[mSR-BI] cells, DiI-HDL uptake fluorescence, 3 h; 100 = double the neutral-control signal | hit rate 0.096% among 320,000;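 active = mean replicate activation of at least 60% and every replicate at or above 60%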
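Material: SR-BI-overexpressing, LDLR-lacking CHO cells; schedule: compound exposure 3 h, 37 °C; reagent: DiI-labelled HDL at 10 µg/mL final; technique: bottom-read fluorescence, 550/595 nm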
Rin1-Abl confirm = Rin1-Abl interaction inhibition confirmation; AID 602124; shares compounds with Rin1-Abl PPI inh; inhibition, % at 7.35 µM; hit rate 49% among 1,300; TR-FRET Rin1-Abl binding, purified proteins
GFP quencher = quenches GFP fluorescence, counter-screen for Rin1-Abl inhibitors. shares compounds with Rin1-Abl PPI inh. inhibitors/quenchers counterscreen. inhibition, % at 6.75 µM. hit rate 8.5% among 1,300. AID 602125;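 note: ABL1-eGFP fusion protein alone without its partner RIN1-SBP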
GFP quench DR = counter-screen for Rin1-Abl inhibitors: GFP quenchers, dose response | shares compounds with Rin1-Abl PPI inh | GFP fluorescence interference/quenching counterscreen | IC50, µM | 230 tested, under 10 active | AID 602182; call rule not given here;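 note: ABL1-eGFP fusion protein alone without its RIN1 binding partner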
Large screens that a line does not name were inactive (follow-up assays come after a bar, where shown). The list is not random: actives were taken first. Their share in the collection is about 1.9%. Cut-off read from the data, not from the text of the source, unless noted: active = inhibition above about 6.5%; inactive = the rest.

CC(C)COC(=O)N1CCCCC1c1cc(C(=O)NC(C)C)no1 (stereo not drawn)	none (no result: GRK2 inh, SR-BI HDL uptake, SR-BI uptake up)
COc1ccc([N+](=O)[O-])cc1NC(=O)c1ccc(N2C(=O)CCC2=O)cc1	none (no result: SR-BI HDL uptake, SR-BI uptake up)
O=C(Nc1cccc(NC(=O)c2cccnc2)c1)c1cccnc1	Rin1-Abl PPI inh 8.6 | Rin1-Abl confirm inactive | GFP quencher inactive
O=c1[nH]n(CC2COC3(CCCCC3)O2)c(=O)c2ccccc12 (stereo not drawn)	Rin1-Abl PPI inh 34 | Rin1-Abl confirm 27 | GFP quencher inactive | GFP quench DR inactive
CCCc1ncc(CN2CCC(C(=O)Nc3cccc(-c4cscn4)c3)CC2)cn1	Rin1-Abl PPI inh 36.5 | Rin1-Abl confirm 19.1 | GFP quencher inactive | GFP quench DR inactive
O=C(O)CNC(=O)C1(NC(=O)OCc2ccccc2)CCCC1	none (no result: GRK2 inh)
CCOc1cccc2sc(N(CCN(C)C)C(=O)c3cc4ccccc4cc3OC)nc12	none
C(=C\c1ccccc1)/CN1CCN(C(c2nnnn2Cc2ccccc2)C2CC2)CC1 (stereo not drawn)	none (no result: GRK2 inh, SR-BI HDL uptake, SR-BI uptake up)
COc1ccc(S(=O)(=O)N2CCC(C(=O)N(C)Cc3ccc(C)o3)CC2)cc1OC	none
COC(=O)c1ccc(CSc2nnc(-c3ccccc3)n2C)o1	Rin1-Abl PPI inh 23.2 | Rin1-Abl confirm 32.0 | GFP quencher inactive | GFP quench DR inactive
Oc1ccc(/C=N/N2CCOCC2)c(O)c1O	Rin1-Abl PPI inh 30 | Rin1-Abl confirm 33 | GFP quencher inactive | GFP quench DR inactive
Cc1nc2ccccc2c(=O)n1/N=C/c1ccc(O)c(O)c1O	Rin1-Abl PPI inh 27.4 | Rin1-Abl confirm 15.3 | GFP quencher 22.9
Nc1cc2c(cc1Cl)-c1ccc(Cl)cc1C2	none (no result: GRK2 inh, SR-BI HDL uptake, SR-BI uptake up)
CC(=O)Nc1ccc(S(=O)(=O)N(C)CC(=O)NNc2c(F)c(F)cc(F)c2F)cc1	none
COc1ccccc1CN1CCC(CNS(=O)(=O)c2cc(-c3cc(C)no3)ccc2OC)CC1	Rin1-Abl PPI inh 12.0 | Rin1-Abl confirm inactive | GFP quencher inactive
CCNC(=O)C1(C)CCCN(Cc2cccc3c(OC)cc(C(=O)OCC)cc23)C1 (stereo not drawn)	none (no result: GRK2 inh, SR-BI HDL uptake, SR-BI uptake up)
C[C@H](CO)N1C[C@H](C)[C@@H](CN(C)Cc2ccncc2)Oc2c(NC(=O)c3ccncc3)cccc2C1=O	Rin1-Abl PPI inh 9.3 | Rin1-Abl confirm 9.5 | GFP quencher inactive
CCC(=O)Nc1ccc(Cl)c(NC(=O)c2ccccc2OC)c1	none
CC(C)NC(=O)Nc1nnc([C@H]2C[C@H](O)[C@@H](CO)O2)s1	none (no result: GRK2 inh, SR-BI HDL uptake, SR-BI uptake up)
CCOc1ccc2c(c1)OC(c1ccc(OC)cc1)(C(F)(F)F)NC2=O (stereo not drawn)	Rin1-Abl PPI inh 7.1 | Rin1-Abl confirm inactive | GFP quencher inactive
CCOC(=O)CCCCC(=O)c1[nH]c(=O)[nH]c1CSc1nc(C)cc(C)n1	Rin1-Abl PPI inh 68.4 | Rin1-Abl confirm 71.3 | GFP quencher inactive | GFP quench DR inactive
N#CC12CCCCC1CC1CCCCC1(C#N)N2Cc1cccnc1 (stereo not drawn)	Rin1-Abl PPI inh 53 | Rin1-Abl confirm 92 | GFP quencher inactive | GFP quench DR inactive
CC(C)(C)OC(=O)C[C@@H]1C/C=C\C[C@@H](CC(=O)N[C@@H](CO)Cc2ccccc2)C(=O)N2CCC[C@@H]2COC1=O	none
OC[C@@H]1CC[C@@H](Cc2ccc(-c3ccccc3)cc2)O1	none
Cc1ccc(NC(=O)COC(=O)Cc2c[nH]c3ccccc23)cc1F	Rin1-Abl PPI inh 10 (no result: GRK2 inh) | Rin1-Abl confirm inactive | GFP quencher inactive
Oc1cccc(/C=N/NC(=S)NCCN2CCOCC2)c1O	Rin1-Abl PPI inh 5.7 (no result: SR-BI HDL uptake, SR-BI uptake up) | Rin1-Abl confirm inactive | GFP quencher inactive
O=[N+]([O-])c1cc2c(cc1/C=N\NS(=O)(=O)c1ccccc1)OCO2	none
C/C(=N\NC(=O)c1ccc2c(c1)OCCO2)c1ccccc1	Rin1-Abl PPI inh 6.5 (no result: GRK2 inh) | Rin1-Abl confirm inactive | GFP quencher inactive
CN1OC[C@@H]2CN(C(=O)CCc3ccccc3)[C@H](c3ccccc3Br)C[C@@H]21	Rin1-Abl PPI inh 14.5 (no result: GRK2 inh, SR-BI HDL uptake, SR-BI uptake up) | Rin1-Abl confirm 11.6 | GFP quencher inactive
COc1ccc(Cl)cc1NC(=O)c1ccco1	none
Oc1c(CN2CCCCC2)cc(Br)c2cccnc12	Rin1-Abl PPI inh 11.4 | Rin1-Abl confirm 8.0 | GFP quencher inactive
CCOC(=O)CCCCC(=O)c1[nH]c(=O)[nH]c1CSc1nc2ccccc2[nH]1	Rin1-Abl PPI inh 83.9 | Rin1-Abl confirm 87.5 | GFP quencher inactive | GFP quench DR inactive
S=C(NCc1ccc2c(c1)OCO2)NC1CCN(Cc2ccccc2)CC1	Rin1-Abl PPI inh 10.4 | Rin1-Abl confirm 11.0 | GFP quencher inactive
C#CCOCCOCCOCCNc1nc(N2CCN(C(=O)CCCCCCCCCCNC(=O)Cn3cc(CCCCCN)nn3)CC2)nc(N2CCN(C(=O)CCCCCCCCCCNC(=O)Cn3cc(C[C@@H](C)O)nn3)CC2)n1	Rin1-Abl PPI inh 18.8 | Rin1-Abl confirm 12.1 | GFP quencher inactive
O=C(NC1=NCCS1)C1CCN(S(=O)(=O)c2ccc(Cl)cc2)CC1	none
C=CC[C@H]1C=C[C@@H](C(C(=O)OC)C(=O)OC)CN1C(C)=O	none (no result: GRK2 inh)
CC(=O)N[C@H]1[C@H]([C@H](O)[C@H](O)CO)O[C@](O)(C(=O)O)C[C@@H]1O	none (no result: GRK2 inh)
Cc1occc1C(=O)Nc1cc(S(=O)(=O)N2CCOCC2)ccc1OC(C)C	none
CCOC(=O)c1oc2cc(O)ccc2c(=O)c1-c1ccccc1OC	none (no result: SR-BI HDL uptake, SR-BI uptake up)
CN(Cc1ccccc1)S(=O)(=O)c1ccc(Cl)c(C(=O)N2CCC2)c1	Rin1-Abl PPI inh 22 | Rin1-Abl confirm 17 | GFP quencher inactive | GFP quench DR inactive
COC(=O)c1ccc(CSc2nnnn2-c2ccccc2)o1	none
COc1ccc(C)cc1N=Nc1ccc(O)c2ncccc12	Rin1-Abl PPI inh 9.0 (no result: GRK2 inh) | Rin1-Abl confirm 10.5 | GFP quencher 7.0
CCNc1nc(NC(C)C)nc(-c2ccncc2)n1	none (no result: GRK2 inh, SR-BI HDL uptake, SR-BI uptake up)
O=C(CCCc1ccccc1)NC12CC3CC(CC(C3)C1)C2	none
COc1cc2c(C(=O)NCc3ccc(C)o3)cn(CC(C)C)c(=O)c2cc1OC	Rin1-Abl PPI inh 6.9 | Rin1-Abl confirm inactive | GFP quencher inactive
CN(C)c1ccc(C(C(=O)NCC2CCCO2)N(Cc2ccccc2)C(=O)c2snc(C(N)=O)c2N)cc1 (stereo not drawn)	none (no result: SR-BI HDL uptake, SR-BI uptake up)
CCCCC(=O)Nc1nc(C)c(-c2csc(Nc3ccccc3OC)n2)s1	none
COc1ccc(C(=O)N/N=C/c2ccc(N(C)c3ccccc3)cc2)cc1	none (no result: SR-BI HDL uptake, SR-BI uptake up)
Cc1cc(C)c(C)c(S(=O)(=O)N2CCNC(=O)C2)c1C	none (no result: GRK2 inh, SR-BI HDL uptake, SR-BI uptake up)
CC(C)NC(=O)Nc1ccc2c(c1)C(=O)N([C@H](C)CO)C[C@@H](C)[C@@H](CN(C)C(=O)NC1CCCCC1)O2	none
